The source of these data is ChEMBL document CHEMBL1155751, “Two phenanthraquinones from Dendrobium moniliforme” (J Nat Prod, 2001).

Series [1] has as its system RAW264.7. The experiment in a line: Cytotoxicity against mouse RAW264.7 cells assessed as LDH release. Type of series: cell-based. (In general: Release of lactate dehydrogenase indicates damage to the cell membrane.)
Series [2] has as its system RAW264.7. Description: Antiinflammatory activity in mouse RAW264.7 cells assessed as inhibition of LPS-induced TNFalpha formation at 1 uM treated 1 hr before LPS challenge measured after 24 hrs by ELISA. Type of series: functional. In short, it runs like this: (§1)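 RAW 264.7 cells were seeded at 2 × 10^5 cells/well in DMEM with 5% heat-inactivated FBS, penicillin and streptomycin, and left to adhere overnight. Cells got DMSO or compound at 37 °C for 1 h, then 1 µg/mL LPS (E. coli 0111:B4) for 24 h. Medium nitrite was read by Griess (550 nm, NaNO2 standard), TNF-α by ELISA and PGE2 by EIA. Means ± SEM, N = 3-4.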

Series [3] concerns Neutrophil. Description: Inhibition of secretagogue-induced superoxide anion generation in rat neutrophils at 30 uM treated 30 mins before secretagogue challenge measured after 15 mins. Type of series: functional, cell-based.
Series [4] deals with Neutrophil. The experiment in a line: Inhibition of secretagogue-induced beta-glucuronidase release in rat neutrophils at 30 uM treated 30 mins before secretagogue challenge measured after 15 mins. Type of series: functional, cell-based.
For series [5], the system named is RAW264.7. The experiment in a line: Antiinflammatory activity in mouse RAW264.7 cells assessed as LPS-induced nitrite levels at 1 uM treated 1 hr before LPS challenge measured after 24 hrs by Griess reaction (Rvb=46.6 +/- 0.4). The class given is functional. In short, it runs like this: as §1
(In general: Nitrite, measured by Griess reagent, commonly stands in for NO production.)

The subject of series [6] is Mast cell. The experiment in a line: Inhibition of secretagogue-induced histamine release in Sprague-Dawley rat peritoneal mast cells at 30 uM […] secretagogue challenge measured after 15 mins. The class given is functional. To be noted: read-out: INH, in the assay text read “3 mins before” for “30 mins before”. In short, it runs like this:
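Peritoneal mast cells came from exsanguinated Sprague-Dawley rats by heparinized Tyrode's lavage, purified through 38% BSA, and resuspended at (1-1.5) × 10^6 cells/mL in Tyrode's with 0.1% BSA. Supernatant β-glucuronidase was read at 550 nm (phenolphthalein glucuronide, pH 4.5) and histamine by o-phthaldialdehyde fluorescence at 350/450 nm. Release is % of the Triton X-100 total.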

Series [7] concerns Neutrophil. Description: Inhibition of secretagogue-induced histamine release in rat neutrophils at 30 uM treated 30 mins before secretagogue challenge measured after 15 mins. Type of series: functional, cell-based.
For series [8], the system named is N9. The experiment in a line: Antiinflammatory activity in mouse N9 cells assessed as inhibition of LPS and IFN-gamma-induced nitrite formation at 3 uM treated 1 hr before LPS and IFN-gamma challenge measured after 24 hrs by Griess reaction. To be noted: N9, read-out: INH.
Series [9] has as its system N9. The experiment in a line: Cytotoxicity against mouse N9 cells assessed as LDH release. Type of series: cell-based.
The test system of series [10] is N9. Description: Antiinflammatory activity in mouse N9 cells assessed as inhibition of LPS and IFN-gamma-induced TNFalpha formation at 3 uM treated 1 hr before LPS and IFN-gamma challenge measured after 24 hrs by ELISA. The conditions noted are these: N9, read-out: INH. On the technique in general: ELISA stands for enzyme-linked immunosorbent assay.
Series [11] concerns Mast cell. The experiment in a line: Inhibition of secretagogue-induced beta-glucuronidase release in Sprague-Dawley rat peritoneal mast cells at 30 uM treated 3 mins before secretagogue challenge measured after 15 mins.
For series [12], the system named is RAW264.7. Description: Antiinflammatory activity in mouse RAW264.7 cells assessed as inhibition of LPS-induced prostaglandin E2 formation at 1 uM treated 1 hr before LPS challenge measured after 24 hrs by EIA. The class given is functional. The method, boiled down:
as §1

In series [13] the test system is Mast cell. Description: Secretagogue-induced histamine release in Sprague-Dawley rat peritoneal mast cells at 30 uM treated 3 mins before secretagogue challenge measured after 15 mins.

Activity calls are given as the source filed them. The rule behind the calls is not given here.

For `COC1=CC(=O)c2ccc3cc(OC)cc(O)c3c2C1=O` [DENBINOBIN], the Activity with RAW264.7 [1] is < 10%; in the series on RAW264.7 [5] it was 40.4 µM; in the series with N9 [9], < 10%. The values for the inhibition at 1 µM in the series on RAW264.7 [2] and in the series on RAW264.7 [12] were 62% and 43%, respectively. For the same compound, the outcome with Neutrophil [3], in the series on Neutrophil [4] and in the series with Neutrophil [7] was inactive. For the same compound, the inhibition at 30 µM with Mast cell [6] stood at 39%; with Mast cell [11] it was 40%. In addition, the inhibition at 3 µM in the series with N9 [8] turned out to be 44%; with N9 [10], 70%.

In the series on Mast cell [13], `CCN(CC)CCCC(C)Nc1c2ccc(Cl)cc2nc2ccc(OC)cc12` (centres undefined) [QUINACRINE] gave a histamine release at 30 µM of 18.4%. The same compound had an inhibition at 30 µM in the series on Mast cell [11] of 8.7%.
